Laboratory results as given in ChEMBL document CHEMBL3091430, “Design and evaluation of xanthine based adenosine receptor antagonists: potential hypoxia targeted immunotherapies” (Bioorg Med Chem, 2013).
Activity calls are given as the source filed them. No cut-off for these calls is given here.

Columns and labels:
[1] = Photostability of the compound assessed as compound remaining measured within 24 hrs by HPLC analysis; format: physicochemical; conditions: read-out: Stability
[2] = Partition coefficient, log K of the compound; format: physicochemical; conditions: octanol/water
[3] = Photostability of the compound assessed as compound remaining measured within 7 days by HPLC analysis; format: physicochemical; conditions: read-out: Stability
Lymphocyte = assay: Induction of mAB-CD3-mediated IFN-gamma production in CGS-21680-treated C57/BL6 mouse lymphocytes at 0.5 uM after 24 hrs by ELISA; format: functional, cell-based
Method in brief: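 C57/BL6 mouse splenic lymphocytes activated with 0.1 μg/mL anti-CD3 mAb, then immediately given 1, 10 or 100 nM CGS 21680 with or without antagonist at 0.5 μM. Supernatant IFN-gamma measured after 24 h by sandwich ELISA (paired mAb with standard), in pg/mL; triplicates, mean ± SEM.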

[4] = Half life in rat; format: ADME, organism-based; conditions: in vivo
[5] = Octanol-water partition coefficient, log P of the compound by HPLC analysis; format: physicochemical
[6] = Photostability of the compound assessed as compound remaining after 2 weeks by HPLC analysis; format: physicochemical; conditions: 336 h
[7] = Half life in mouse at 20 mg/kg, ip by HPLC analysis; format: ADME, organism-based; parameters: dose 20 mg/kg, route intraperitoneal; conditions: in vivo
[8] = target: Adenosine receptor A2a (Mus musculus) (UniProt Q60613); assay: Antagonist activity at adenosine A2A receptor in C57/BL6 mouse lymphocytes assessed as inhibition of CGS-21680-mediated cAMP accumulation after 15 mins by ELISA; format: functional, cell-based
Sequence of Adenosine receptor A2a (Mus musculus) (Q60613 whole entry): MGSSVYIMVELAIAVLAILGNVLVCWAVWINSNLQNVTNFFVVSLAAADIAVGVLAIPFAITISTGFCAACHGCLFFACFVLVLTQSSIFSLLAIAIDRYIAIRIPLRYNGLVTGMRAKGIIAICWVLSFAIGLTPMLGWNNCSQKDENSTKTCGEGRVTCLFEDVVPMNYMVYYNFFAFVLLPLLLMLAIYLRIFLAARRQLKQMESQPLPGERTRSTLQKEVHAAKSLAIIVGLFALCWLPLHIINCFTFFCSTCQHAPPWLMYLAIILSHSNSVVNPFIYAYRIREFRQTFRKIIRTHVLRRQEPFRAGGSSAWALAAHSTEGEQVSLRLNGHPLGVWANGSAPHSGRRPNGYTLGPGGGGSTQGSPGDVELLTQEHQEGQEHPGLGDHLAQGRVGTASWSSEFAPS
Method in brief: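 Splenic lymphocytes from C57/BL6 mice stimulated with 1 μM CGS 21680 (A2AR agonist), with or without antagonist over 0.1–10 μM; 15 min at 37 °C, stopped with 1 N HCl. Intracellular cAMP quantified by ELISA, expressed as pmol/million cells; triplicate samples, mean ± SEM.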

| log K [2] | logP [5] | Compound | Activity (Lymphocyte) | also measured |
| --- | --- | --- | --- | --- |
| 0.162 | 2.98 | CCn1c(=O)c2c(nc(/C=C/c3ccc(OC)c(OC)c3)n2C)n(CC)c1=O [ISTRADEFYLLINE] | Active | remaining at 24 h [1]: 10%; remaining at 168 h [3]: > 50%; half-life [4]: 2 h |
| 0.145 | 2.8 | CCn1c(=O)c2c(nc(/C=C/c3ccc(C(=O)OCCOCCOCCOCCOCCOCCOCCOCCOC)c(OC)c3)n2C)n(CC)c1=O | Active | Stability [6]: Stable |
| – | – | Nc1nc(NCCc2ccc(O)cc2)nc2nc(-c3ccco3)nn12 [ZM-241385] | – | half-life [7]: < 1 h |
| – | – | CCn1c(=O)c2c(nc(/C=C/c3ccc(C(=O)OC)c(OC)c3)n2C)n(CC)c1=O | – | inhibition [8]: Active |
